Screening results (PubChem BioAssay)
Cneo AK release: Cryptococcus neoformans lysis via adenylate kinase release | lysis activity, % at 15 µM | C. neoformans lysis, adenylate kinase release luminescence, 4 h; normalised: neutral wells 0, clomiphene wells 100 | 0.2% of 360,000 active;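 active = mean lysis activity across replicates of at least 80%, whatever share of replicates individually reach that level; inactive = mean lysis activity below 80%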
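Assay system: C. neoformans cells. Amount: yeast cell density of 5 × 10^6 cells/mL. Technique: AK luminescence. Buffer or medium: YPD. Times: static 4 h at 37 °C with compound, 1 h detection. Dosing: single-point compound dose. Read-out: lysis from increased AK signal.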
ERAP1 HTS inh: blocks human ERAP1 aminopeptidase activity. Q9NZ08. recombinant ERAP1, Leu-AMC fluorescence, 60 min. inhibition, % at 10.7 µM. 0.15% of 340,000 active;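 active = mean replicate inhibition of at least 30%, or all replicates individually reaching that 30% level; inactive = mean below 30% and not every replicate reaching it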
Target sequence (Q9NZ08 whole entry, looked up): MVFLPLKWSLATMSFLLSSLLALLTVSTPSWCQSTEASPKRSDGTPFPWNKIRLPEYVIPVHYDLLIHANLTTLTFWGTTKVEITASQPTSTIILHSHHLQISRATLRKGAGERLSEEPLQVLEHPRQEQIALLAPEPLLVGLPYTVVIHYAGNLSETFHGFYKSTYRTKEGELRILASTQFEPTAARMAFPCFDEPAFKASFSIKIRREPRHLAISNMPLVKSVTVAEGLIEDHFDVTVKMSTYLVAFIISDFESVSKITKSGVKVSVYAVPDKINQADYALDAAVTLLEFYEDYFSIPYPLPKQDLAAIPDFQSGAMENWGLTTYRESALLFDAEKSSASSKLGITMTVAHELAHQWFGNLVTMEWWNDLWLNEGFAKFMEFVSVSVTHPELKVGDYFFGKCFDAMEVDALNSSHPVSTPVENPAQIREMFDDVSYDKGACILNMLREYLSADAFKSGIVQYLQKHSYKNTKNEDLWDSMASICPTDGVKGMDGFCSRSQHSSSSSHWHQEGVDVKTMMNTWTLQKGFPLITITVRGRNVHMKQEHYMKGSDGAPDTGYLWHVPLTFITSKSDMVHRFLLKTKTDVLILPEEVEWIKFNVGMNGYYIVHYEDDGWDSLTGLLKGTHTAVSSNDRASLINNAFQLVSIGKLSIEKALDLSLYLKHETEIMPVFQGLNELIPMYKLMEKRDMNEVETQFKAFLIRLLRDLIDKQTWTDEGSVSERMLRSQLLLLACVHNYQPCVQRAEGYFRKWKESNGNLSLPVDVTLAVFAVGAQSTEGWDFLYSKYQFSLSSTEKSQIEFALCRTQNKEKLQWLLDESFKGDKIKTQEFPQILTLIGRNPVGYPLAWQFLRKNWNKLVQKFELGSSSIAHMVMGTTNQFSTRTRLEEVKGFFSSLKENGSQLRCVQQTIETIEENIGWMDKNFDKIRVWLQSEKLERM
MITF act: activators of MITF-driven TRPM1 promoter activity in SK-MEL-5 cells; 0.75% of 300,000 active; AID 588334; SK-MEL-5 TRPM1-promoter luciferase, 24 h; % of positive control, neutral wells = 0; activation, % at 12.5 µM;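 active = mean activation of at least 80% with every replicate also reaching 80%; inconclusive = mean reaches 80% but some replicate falls short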
Wnt act: activators of Wnt/beta-catenin signaling; activation, % at 9.35 µM; 1.2% of 300,000 active; Wnt/beta-catenin reporter cell assay, activator, plate reader; in the data active = activation above about 30%, passing the limit was not always enough; inconclusive = no clear call, values can overlap the other calls
HIV Env fusion: inhibitors of HIV Env-mediated cell fusion | AID 651610 | inhibition, % at 12.3 µM | 1.1% of 360,000 active | HeLa-JRFL Env/CEM21 cell fusion, luciferase;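 active = mean replicate inhibition score of at least 50 and every replicate individually at or above 50; inconclusive = only one of the two criteria met; inactive = mean below 50 and not all replicates reaching 50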
esBAF inh: inhibitors of esBAF chromatin remodeling in mouse ES cells | Bmi1-luciferase knock-in reporter, 24 h; 100% = twice the neutral-well signal | reporter increase, % at 12.5 µM | 2% of 350,000 active | AID 602393; in the data active = activation above about 40%; inconclusive = no clear call, values can overlap the other calls;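 also: a rise in the Bmi1 reporter signal indicates esBAF inhibition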
Numbers stand for hits; . = inactive; ? = inconclusive; / = no result shown; [ ] = remark or other dose. The list is not random: actives were taken first. Their share in the collection is about 3.5%.

SMILES	Cneo AK release	ERAP1 HTS inh	MITF act	Wnt act	HIV Env fusion	esBAF inh
COc1cccc(C(=O)Nc2nnc(-c3ccc(OC)cc3OC)s2)c1	.	.	/	.	.	.
Nc1c(-c2cccc(Cl)c2)cnn1-c1ccccc1	.	.	.	.	.	52
C=CCn1c(SCC(=O)N2CCCCC2)nnc1-c1ccncc1	/	.	.	.	.	/
C/C(=N\OCc1cccc(C(=O)O)c1)c1ccc(Cl)cc1	.	.	/	.	62	/
C=CCNc1nc(N)c(C(=O)Nc2cc(C)on2)s1	.	/	.	/	/	.
O=C(COC(=O)c1cccs1)c1ccccc1	.	/	.	/	/	.
O=C(O)CC1=C(Nc2ccccc2)C(=O)N(c2ccccc2)C1c1ccc(Br)cc1 (stereo unspecified)	/	.	.	36	.	/
O=[N+]([O-])c1ccc(COn2nnc3ccccc32)cc1	/	.	.	.	.	/
Cc1scc(C(=O)N/N=C/c2ccc(OC(C)C)cc2)c1C	.	/	.	/	/	47
Cc1cc(NC(=O)c2sc(Nc3ccc(F)cc3)nc2N)no1	.	.	.	.	.	.
O=C(Nc1ccccc1)N[C@H]1CC[C@H](CCn2cc(-c3ccccc3F)nn2)O[C@@H]1CO	/	.	/	/	/	/
Cc1noc(C)c1NC(=O)Nc1ccc2c(c1)CC(=O)N([C@H](C)CO)C[C@H](C)[C@@H](CN(C)C(=O)Nc1cccc3ccccc13)O2	/	/	/	/	.	.
CCCNC(=O)[C@@H]1[C@@H](CO)[C@@H]2Cn3c(ccc(-c4ccccc4OC)c3=O)[C@@H]2N1S(C)(=O)=O	/	.	/	/	/	/
O=C1CC(c2cccc([N+](=O)[O-])c2)c2ccc3ccccc3c2N1 (stereo unspecified)	.	/	.	.	93	.
COc1ccccc1CCCNC(=O)C1CCC(=O)N(Cc2ccccc2F)C1 (stereo unspecified)	.	.	?	.	.	46
C[C@H]1CCCCO[C@@H](CN(C)S(=O)(=O)c2cccs2)[C@@H](C)CN([C@@H](C)CO)C(=O)c2cc(NC(=O)Nc3ccc(F)cc3)ccc2O1	.	.	/	/	.	.
O=C(C[C@@H]1C[C@H]2c3cc(NC(=O)C4CCOCC4)ccc3O[C@H]2[C@H](CO)O1)NCC(F)(F)F	.	.	/	/	.	.
CCC(=O)Nc1nnc(-c2ccncc2)s1	/	/	.	/	.	/
COc1ccc(-c2nc(NC(=O)C3CCN(c4nc5ccccc5o4)CC3)sc2C)cc1	.	/	/	.	66.8	.
CCC(=O)Nc1cc2nn(-c3ccc(OC)cc3)nc2cc1C	.	/	.	/	/	.
CC(=O)Cn1cnc2sc(-c3ccccc3)cc2c1=O	.	/	88	37	.	/
C[C@@H]1CN([C@H](C)CO)C(=O)c2cc(/C=C/c3ccccc3)cnc2O[C@H]1CN(C)Cc1ccccc1	.	.	/	/	.	.
CCc1ccc(CN(C)C(=O)c2cc(COc3ccc(OC)cc3Cl)on2)nc1	.	.	.	.	.	46
N/C(=N\N=C\c1ccc(O)cc1)c1nonc1N	/	.	.	49	.	/
COc1cccc(/C=N/Nc2nc3ccccc3[nH]2)c1O	.	.	.	.	.	62
SMILES	Cneo AK release	ERAP1 HTS inh	MITF act	Wnt act	HIV Env fusion	esBAF inh
Cc1ccc(S(=O)(=O)Nc2ccc3c(c2)CC(=O)N([C@H](C)CO)C[C@H](C)[C@H](CN(C)S(=O)(=O)c2ccc(F)cc2)O3)cc1	.	/	/	/	110.3[16.7 µM]	.
Nc1c(-c2cccc(Cl)c2)cnc2c(-c3ccccc3)cnn12	.	.	.	45	.	60
CC(=O)c1ccc(OCc2cc(C(=O)N(C)C(C)c3nccs3)no2)cc1 (stereo unspecified)	.	.	.	.	.	54
COCCCN(C(C)=O)c1nc(-c2ccccc2)cs1	.	.	.	.	.	46
CC(=O)N1CCCCN2[C@H](CO)[C@@H](c3ccc(-c4ccc(C)cc4)cc3)[C@H]2C1	.	.	/	/	/	/
COc1cccc(Nc2nc(CN)cs2)n1	.	.	/	.	57	.
Cc1ccc(-c2csc(NC(=O)CSc3nc(C)cc(=O)[nH]3)n2)cc1	/	/	/	/	.	/
COC(=O)c1ccc(Nc2nc(N3CCOCC3)nc(N3CCOCC3)n2)cc1	.	.	93	.	.	.
COCC#Cc1ccc2c(c1)O[C@@H](CN(C)C(=O)C1CCC1)[C@@H](C)CN([C@@H](C)CO)S2(=O)=O	.	.	/	/	.	.
Cc1ccc(S(=O)(=O)Nc2cccc3c2O[C@@H](CN(C)Cc2ccc4c(c2)OCO4)[C@H](C)CN([C@H](C)CO)C3=O)cc1	.	.	/	/	.	.
OC1(c2ccc(OC(F)F)cc2)CSC(=Nc2cccnc2)N1C1CC1 (stereo unspecified)	.	/	.	.	75	.
CCCNC(=O)C[C@H]1CC[C@H]2[C@@H](COC[C@H](O)CN2C(=O)Nc2ccc3c(c2)OCO3)O1	.	.	/	/	/	.
CCOC(=O)CSc1nc2cc(C)cc(C)c2cc1C#N	.	/	.	/	/	.
Cn1c(=O)[nH]c(=O)c2c1[nH]c(=S)n2Cc1ccc(Cl)cc1	.	45	/	.	.	.
CCC(=O)NC[C@@H]1[C@@H](c2ccc(C3=CCCC3)cc2)[C@H](CO)N1C(=O)C1CC1	.	/	/	/	/	.
O=C(NC[C@H]1CC[C@@H]2[C@@H](CN2Cc2cccc(Cl)c2)O1)C1CC1	/	.	/	/	.	/
CNC(=O)C1(C)Cc2c(-c3ccc(NC(C)=O)cc3)ccnc2O1 (stereo unspecified)	.	.	/	.	.	.
N/C(=N\N=C\c1cccc(O)c1)c1nonc1N	.	.	.	.	.	.
Cc1nn(-c2ccc(N3CCCCC3)nn2)c(C)c1CCC(=O)Nc1cccc(F)c1	.	.	97	.	.	64
Cc1ccc(S(=O)(=O)N(C)C[C@@H]2Oc3cc(Br)ccc3S(=O)(=O)N([C@H](C)CO)C[C@@H]2C)cc1	.	.	/	/	63[16.7 µM]	.
Nc1ccccc1-n1cccc1	.	/	/	61.5	.	/
CCS(=O)(=O)Nc1ccc2c(c1)C(=O)N(C)C[C@@H](OC)[C@@H](C)CN(C(=O)COC)[C@@H](C)CO2	.	.	/	/	.	.
Cc1ccc(NC(=O)ON=C2CCCC2)cc1	/	.	97	.	/	/
COc1ccc(CNC(=O)C[C@@H]2CC[C@H]3[C@@H](COc4ccc(NC(C)=O)cc4C(=O)N3C)O2)cc1	.	.	/	/	.	.
CC(=O)Nc1cccc(OCc2ccc([N+](=O)[O-])cc2)c1	/	.	/	43	.	/
CCOC(=O)c1sc(NC(=O)c2ccccc2OC)nc1C	.	.	.	.	.	.
COc1cccc2cc(C(=O)N3CC(C)OC(C)C3)c(=O)oc12 (stereo unspecified)	.	.	.	.	.	.
